According to ChEMBL document CHEMBL1641493, “Discovery of fused 5,6-bicyclic heterocycles as γ-secretase modulators” (Bioorg Med Chem Lett, 2011):
Calls of active or inactive are those of the source. The rule behind the calls is not given here.

Key:
[1] = biological target: Gamma-secretase; experiment: Inhibition of gamma secretase-mediated amyloid beta42 production in HEK293 cells by sandwich immunoassay; format: cell-based, Homo sapiens
How it was run: (§1)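 HEK293 cells stably transfected with APPsw-lon (pcDNA3.1) treated with compound for 5 h. Aβ in the conditioned medium measured by MSD electrochemiluminescent sandwich immunoassay, using TAG-G2-11/biotin-4G8 for Aβ42 and TAG-W02/biotin-4G8 for total Aβ. IC50 values derived for each, and the ratio taken as total Aβ IC50 over Aβ42 IC50.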

[2] = biological target: Gamma-secretase (Homo sapiens) (UniProt Q96BI3+Q9NZ42+Q8WW43+P49768+Q92542+P49810); experiment: Selectivity ratio of IC50 for gamma secretase-mediated total amyloid beta production to IC50 for gamma secretase-mediated amyloid beta42 production in HEK293 cells; format: cell-based; how it was run: as §1
[3] = tested on: Rattus norvegicus; experiment: Antialzheimer activity in CD rat assessed as decrease in amyloid beta42 level in CSF at 30 mg/kg, po after 3 hrs; format: functional
How it was run: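 Male CD rats (~100 g) given a single oral dose of 30 mg/kg formulated in 20% hydroxypropyl β-cyclodextrin. CSF sampled 3 h after dosing, stored at -80 °C, and CSF Aβ42 quantified with AlphaLISA amyloid assay kits. Effect expressed as % change in Aβ42.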

[4] = tested on: Rattus norvegicus; experiment: Antialzheimer activity in CD rat assessed as decrease in amyloid beta42 level in brain at 30 mg/kg, po after 3 hrs; format: functional
How it was run: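 Male CD rats (~100 g) dosed orally at 30 mg/kg in 20% hydroxypropyl β-cyclodextrin, brains taken 3 h later and frozen on dry ice. Half cortex homogenized and extracted in 5 M guanidine-HCl/50 mM Tris-HCl pH 8, sonicated, and cleaned up by solid-phase extraction. Eluate dried and resuspended in PBS/0.5% Tween 20, then Aβ42 read by AlphaLISA. Result given as % change.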

| Structure (SMILES) | IC50 [1] | Ratio IC50 [2] | further results |
| --- | --- | --- | --- |
| CC[C@@H](c1ccc(F)cc1)N1CCCc2c(-c3ccc(-n4cnc(C)c4)c(OC)c3)noc21 | 875 nM | 17 | – |
| COc1cc(-c2nnc3n2CCCN3C(C)c2c(F)cc(F)cc2F)ccc1-n1cnc(C)c1 (stereo not drawn) | 342 nM | 58 | – |
| COc1cc(-c2nnc3n2CCCN3C(c2ccccc2)C2CC2)ccc1-n1cnc(C)c1 (stereo not drawn) | 20000 nM | 1 | – |
| COc1cc(-c2nnc3n2CCCN3C(=O)c2ccc(F)cc2)ccc1-n1cnc(C)c1 | 19300 nM | 1 | – |
| COc1cc(-c2nnc3n2CCCN3C(=O)Cc2ccc(F)cc2)ccc1-n1cnc(C)c1 | 1920 nM | 10 | – |
| CC[C@H](c1cc(F)c(F)c(F)c1)N1CCCc2c(-c3ccc(-n4cnc(C)c4)c(OC)c3)n[nH]c21 | 209 nM | 96 | – |
| COc1cc(-c2noc3c2CCCN3[C@@H](C)c2ccc(F)cc2)ccc1-n1cnc(C)c1 | 448 nM | 29 | – |
| COc1cc(-c2nnc3n2CCCN3CCc2ccc(F)cc2)ccc1-n1cnc(C)c1 | 619 nM | 32 | – |
| COc1cc(/C=C2\CCCN([C@@H](C)c3ccc(F)cc3)C2=O)ccc1-n1cnc(C)c1 | – | – | inhibition in vivo at 30 mg/kg [3]: 55%; inhibition in vivo at 30 mg/kg [4]: 44% |
| COc1cc(-c2onc3c2CCCN3Cc2ccc(F)cc2)ccc1-n1cnc(C)c1 | 356 nM | 48 | inhibition [3]: inactive; inhibition [4]: inactive |
| COc1cc(-c2onc3c2CCCN3[C@@H](C)c2ccccc2)ccc1-n1cnc(C)c1 | 537 nM | 37 | – |
| COc1cc(-c2nnc3n2CCCN3C(=O)N2CCOCC2)ccc1-n1cnc(C)c1 | 20000 nM | 1 | – |
| CCCCCN1CCCn2c(-c3ccc(-n4cnc(C)c4)c(OC)c3)nnc21 | 1410 nM | 14 | – |
| COc1cc(-c2nnc3n2CCCN3Cc2ccc(F)c(F)c2)ccc1-n1cnc(C)c1 | 552 nM | 36 | – |
| COc1cc(-c2onc3c2CCCN3Cc2cc(F)cc(F)c2)ccc1-n1cnc(C)c1 | 440 nM | 46 | – |
| CCCCC(=O)N1CCCn2c(-c3ccc(-n4cnc(C)c4)c(OC)c3)nnc21 | 2070 nM | 10 | – |
| COc1cc(-c2nnc3n2CCCN3Cc2ccc(C#N)cc2)ccc1-n1cnc(C)c1 | 2530 nM | 3 | – |
| COc1cc(-c2nnc3n2CCCN3)ccc1-n1cnc(C)c1 | 20000 nM | 1 | – |
| CC[C@@H](c1cc(F)c(F)c(F)c1)N1CCCc2c(-c3ccc(-n4cnc(C)c4)c(OC)c3)n[nH]c21 | 122 nM | 164 | inhibition in vivo at 30 mg/kg [3]: 26% |
| COc1cc(-c2nnc3n2CCCN3C(C)c2ccc(F)cc2)ccc1-n1cnc(C)c1 (stereo not drawn) | 509 nM | 39 | – |
| CCC(c1ccc(F)cc1)N1CCCn2c(-c3ccc(-n4cnc(C)c4)c(OC)c3)nnc21 (stereo not drawn) | 156 nM | 128 | – |
| COc1cc(-c2onc3c2CCCN3[C@@H](C)c2ccc(F)cc2)ccc1-n1cnc(C)c1 | 465 nM | 38 | – |
| COc1cc(-c2nnc3n2CCCN3Cc2ccc(Cl)c(Cl)c2)ccc1-n1cnc(C)c1 | 126 nM | 159 | – |
| CCC(c1cc(F)c(F)c(F)c1)N1CCCc2c(-c3ccc(-n4cnc(C)c4)c(OC)c3)n[nH]c21 (stereo not drawn) | 201 nM | 99 | – |

The remaining compounds from weak to strong by IC50 [1], led by results:

| IC50 [1] | Ratio IC50 [2] | Structure (SMILES) | further results |
| --- | --- | --- | --- |
| 16400 nM | 1 | COc1cc(-c2nnc3n2CCCN3C(c2ccc(F)cc2)C2CC2)ccc1-n1cnc(C)c1 (stereo not drawn) | – |
| 2210 nM | 9 | COc1cc(-c2nnc3n2CCCN3S(=O)(=O)c2ccc(F)cc2)ccc1-n1cnc(C)c1 | – |
| 1410 nM | 14 | COc1ccc(CN2CCCn3c(-c4ccc(-n5cnc(C)c5)c(OC)c4)nnc32)cc1 | – |
| 1390 nM | 14 | COc1cc(-c2noc3c2CCCN3[C@H](C)c2ccc(F)cc2)ccc1-n1cnc(C)c1 | – |
| 935 nM | 21 | COc1cc(-c2noc3c2CCCN3[C@@H](C)c2cc(F)cc(F)c2)ccc1-n1cnc(C)c1 | – |
| 649 nM | 31 | COc1cc(-c2nnc3n2CCCN3Cc2ccc(F)cc2)ccc1-n1cnc(C)c1 | – |
| 540 nM | 37 | COc1cc(-c2noc3c2CCCN3[C@@H](C)c2cc(F)c(F)c(F)c2)ccc1-n1cnc(C)c1 | – |
| 485 nM | 41 | COc1cc(-c2nnc3n2CCCN3C(=O)C(C)c2ccc(F)cc2)ccc1-n1cnc(C)c1 (stereo not drawn) | – |
| 164 nM | 46 | COc1cc(-c2n[nH]c3c2CCCN3C(C)c2ccc(F)cc2)ccc1-n1cnc(C)c1 (stereo not drawn) | – |
| 145 nM | 138 | CCCC(c1ccc(F)cc1)N1CCCn2c(-c3ccc(-n4cnc(C)c4)c(OC)c3)nnc21 (stereo not drawn) | – |
| 116 nM | 165 | COc1cc(-c2nnc3n2CCCN3C(C)c2cc(F)c(F)c(F)c2)ccc1-n1cnc(C)c1 (stereo not drawn) | – |
